# Only some compounds are listed: those with a hit (about 2.8% of all), similar ones and a draw of the others.
# PAFAH2 FP inh = PAFAH2 (human) inhibition | AID 492956 | inhibition, % at 3.39 µM | actives 0.99% (n = 340,000) | recombinant PAFAH2, FP-rhodamine activity probe, fluorescence polarization;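 active means inhibition above the mean over all tested compounds plus 3 SD, cut at about 30% in these data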;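 further: inhibitors block probe labeling of enzyme so polarization drops; 0% = enzyme with DMSO and 100% = wells lacking PAFAH2 protein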
# PAFAH1B2 FP inh = blocks human PAF acetylhydrolase 1b catalytic subunit 2; P68402; recombinant PAFAH1B2, FP-rhodamine activity probe, fluorescence polarization; inhibition, % at 3.39 µM; actives 1.2% (n = 340,000);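 active means inhibition above the mean of all tested compounds plus 3 SD, cut at about 24% in these data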;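 further: 0% = enzyme with DMSO and 100% = wells lacking PAFAH1B2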
# PAFAH1B3 FP inh = inhibitors of human PAFAH1B3; recombinant PAFAH1B3, FP-rhodamine probe, fluorescence polarization; Q15102; actives 0.28% (n = 340,000); inhibition, % at 3.39 µM; AID 492972;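 active means inhibition above the screen-wide average of all tested compounds plus 3 SD, cut at about 25% in these data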;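 further: 0% = enzyme with DMSO only and 100% = wells lacking PAFAH1B3 protein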
# HTRA1 inh = HTRA1 (human) protease inhibition. recombinant HTRA1, FP-rhodamine activity-based probe, fluorescence polarization. AID 504803. actives 0.5% (n = 340,000). inhibition, % at 5.96 µM. Q92743; in the data active means inhibition above about 36%;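 further: 0% = enzyme with DMSO and 100% = wells lacking enzyme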
# Target sequence (Q92743 whole entry, looked up): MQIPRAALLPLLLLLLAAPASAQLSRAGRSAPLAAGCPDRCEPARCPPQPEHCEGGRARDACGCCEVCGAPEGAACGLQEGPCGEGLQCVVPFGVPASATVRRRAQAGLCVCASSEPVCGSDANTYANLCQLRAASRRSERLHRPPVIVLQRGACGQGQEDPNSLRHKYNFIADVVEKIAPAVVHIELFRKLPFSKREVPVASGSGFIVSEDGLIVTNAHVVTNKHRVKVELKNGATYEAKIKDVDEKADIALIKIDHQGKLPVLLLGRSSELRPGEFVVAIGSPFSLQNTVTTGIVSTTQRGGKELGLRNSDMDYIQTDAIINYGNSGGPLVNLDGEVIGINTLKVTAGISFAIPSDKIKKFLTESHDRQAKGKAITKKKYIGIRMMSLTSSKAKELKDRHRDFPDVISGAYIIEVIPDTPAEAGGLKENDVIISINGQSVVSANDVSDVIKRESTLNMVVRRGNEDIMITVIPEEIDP
# ABHD4 inh = inhibitors of mouse ABHD4. purified mABHD4, FP-Rh probe fluorescence polarization. Q8VD66. actives 0.54% (n = 370,000). inhibition, % at 8.92 µM;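 active means inhibition exceeding the mean over every tested compound plus 3 SD, cut at about 30% in these data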;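 further: 0% = plate median of compound wells and 100% = S159A mutant with DMSO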
#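 Assay system: wild-type mouse ABHD4 protein; compound: single nominal dose of 8.92 µM, 0.89% DMSO final; schedule: 45 min + 60 min at 25 °C; measured by: FP readout, ex 525 nm / em 598 nm; evaluation: % inhibition of FP-Rh probe binding versus controls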
# pPAFAH inh = inhibitors of human plasma PAF acetylhydrolase (pPAFAH); recombinant pPAFAH, FP-rhodamine probe fluorescence polarization; inhibition, % at 3.39 µM; actives 1.5% (n = 330,000); Q13093;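 active means inhibition above the mean inhibition across the screen plus 3 SD, cut at about 25% in these data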;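 further: inhibitors block binding of the rhodamine activity-based probe so polarization drops; 0% = enzyme with DMSO and 100% = wells lacking pPAFAH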
# * marks the source's active call; other numbers are inactive results; nt = no result given.
SMILES,PAFAH2 FP inh,PAFAH1B2 FP inh,PAFAH1B3 FP inh,HTRA1 inh,ABHD4 inh,pPAFAH inh
CC(O)CNc1nc2ccccc2n1CC(=O)NCCc1ccc(Cl)cc1 (configuration not stated),0,28*,1,4,2,4
O=S(=O)(Nc1ccccc1)c1ccc(NS(=O)(=O)c2c(F)cccc2F)cc1,1,15,6,-5,-3,28*
CCCCn1c(NS(=O)(=O)c2ccccc2)c(S(=O)(=O)c2ccc(C)cc2)c2nc3ccccc3nc21,57*,36*,66*,17,-4,10
COC(=O)CCCC1=CC2=CC(=O)C(C)(O)C(=O)C2=CO1 (configuration not stated),nt,nt,nt,nt,nt,16
Cc1ccc(NS(=O)(=O)c2cccc(C(=O)Nc3c(C)n(C)n(-c4ccccc4)c3=O)c2)cc1,nt,nt,nt,nt,nt,25*
CC1C2(C)OC(=N)C(C#N)(C(C)O2)C1(C#N)C#N (configuration not stated),75*,53*,60*,24,nt,4
Cc1ccc(-n2c(SCC(=O)Nc3ccc(OCc4ccccc4)cc3)nnc2-c2ccccc2)cc1,nt,nt,nt,nt,1,nt
O=S(=O)(c1ccccc1)n1c(CN2CCOCC2)nc2ccccc21,nt,nt,nt,nt,-3,nt
CCCSc1nnc(NC(=O)CSc2sc3c(O)cc(=O)[nH]c3c2C#N)s1,37*,16,15,-29,0,43*
O=C1N(Cc2ccccc2)c2ccc(Cl)cc2C12OCCO2,-2,0,2,-5,-3,5
Cc1cccc(-n2nc3c(c2NC(=O)c2ccco2)CSC3)c1C,10,-6,1,-26,-15,31*
COc1ccc(NC(=O)CSc2nc(C)cc(=O)[nH]2)cc1OC,nt,nt,nt,nt,-4,nt
Cc1c2cnn(CC(=O)Nc3c(F)c(F)cc(F)c3F)c(=O)c2c(C)n1Cc1ccccc1F,21,-3,-6,-18,-20,27*
CCCSc1nsc(NC(=O)CCC)n1,-5,9,-1,-1,-5,31*
Cc1ccc(CN2CCCCC(NC(=O)c3cccc(C(F)(F)F)c3)C2=O)cc1 (configuration not stated),nt,nt,nt,nt,-3,nt
COc1cc(/C=C(\C#N)c2nc3ccc(C)cc3[nH]2)cc([N+](=O)[O-])c1O,38*,33*,21,30,29,nt
COC/C=C/C1=CC2=CC(=O)C(C)(OC(=O)c3cnc4ccccc4n3)C(=O)C2=CN1c1ccc(CO)cc1 (configuration not stated),nt,nt,nt,nt,nt,39*
Cc1nc2ccc(F)cc2cc1C(=O)NCc1ccco1,10,10,-2,2,2,1
O=C(N[C@@H](Cc1cccnc1)C(=O)N1CCC[C@H]1C(=O)NCCc1ccccc1Cl)c1ccc(Cl)cc1Cl,nt,nt,nt,nt,6,nt
O=S(=O)(c1ccccc1)c1cnn(-c2ccccc2)c1-c1ccc(F)cc1,2,28*,6,-16,0,-3
COc1ccc(C(=O)O)cc1S(=O)(=O)N1CCCc2ccccc21,-1,26*,6,4,2,3
CCCCOCCCNC(=O)C[C@H]1C[C@@]2(C(=O)OC)C(=C[C@H](C3CCCC3)O[C@@H]2C)N(CCc2ccc(OC)c(OC)c2)C1=O,nt,nt,nt,nt,1,nt
O=[N+]([O-])c1ccc(O)c(C=Nc2ccc3c(c2)OCO3)c1,3,0,14,10,7,1
Cc1ccc(CNC(=S)NC2CCCCC2)cc1,4,6,0,-7,-8,nt
COc1ccccc1NS(=O)(=O)c1cc(NC(=O)Nc2ccc(Cl)cc2Cl)ccc1N1CCCCC1,-26,14,7,-25,-6,34*
SMILES,PAFAH2 FP inh,PAFAH1B2 FP inh,PAFAH1B3 FP inh,HTRA1 inh,ABHD4 inh,pPAFAH inh
COc1ccccc1NC(=O)c1c([N+](=O)[O-])c(C(C)(C)C)nn1C,5,1,-3,6,-8,31*
O=C(COC(=O)CC1CCCC1)Nc1ccc(OC(F)F)cc1,62*,1,3,-10,-6,28*
O=C(Nc1cccc(Cl)c1)OC1CCC12CCC(c1ccccc1)CC2 (configuration not stated),nt,nt,nt,nt,-27,nt
CCOC(=O)[C@@]12CCCC3=C1N(CCC3)C(=O)[C@H]2CC(=O)NCc1cccc2ccccc12,nt,nt,nt,nt,0,nt
COC(=O)C1CN(Cc2cn(CCC3OCCO3)nn2)CCS(=O)(=O)N1Cc1ccccc1 (configuration not stated),nt,nt,nt,nt,4,nt
CCC(C)NC(=O)COc1ccc(OCc2ccccc2)cc1 (configuration not stated),8,27*,4,-2,2,6
C/C(=C/c1[nH]c(N)[n+](CC2CC2)c1Cc1ccccc1)Cn1[nH]c(=O)n(-c2ccccc2)c1=O,nt,nt,nt,nt,8,nt
N#Cc1c(NC(=O)CSc2n[nH]c(N)n2)oc(-c2ccccc2)c1-c1ccccc1,-3,25*,10,-15,-20,12
COc1cccc(N2CCN(C(=O)CCNS(=O)(=O)c3ccc(F)c(F)c3)CC2)c1,5,-1,2,-11,-1,29*
CCn1c(SCC(=O)Nc2ccccc2-c2ccccc2)nnc1-c1ccc(C)cc1,nt,nt,nt,nt,2,nt
CC1Cc2ccccc2N1C(=O)COC(=O)/C=C/c1cccc(F)c1 (configuration not stated),10,1,1,1,-2,2
Cc1ccc(C(=O)n2ccc3ccc(-c4ccc5ccn(Cc6ccccc6)c5c4)cc32)cc1,nt,nt,nt,nt,-7,nt
O=S(=O)(O)c1cc(O)c2ccc(Nc3ccccc3)cc2c1,66*,22,43*,21,63*,nt
CCCC1CCC2(CC1)CCC2OC(=O)Nc1c(OC)cccc1OC (configuration not stated),nt,nt,nt,nt,-5,nt
CC1CCN(CC(=O)Nc2ccc(S(=O)(=O)N3CCC(C)CC3)cc2)CC1,-4,29*,8,-1,8,-1
O=c1[nH]c(CCl)nc2cc(-c3ccc(F)cc3)sc12,0,29*,3,1,0,12
CCN1Cc2nnn(CC3CCCCC3)c2-c2ccccc2S1(=O)=O,nt,nt,nt,nt,6,nt
Cc1cc(C)c(NC(=O)COC(=O)c2ccc([N+](=O)[O-])s2)c(C)c1,20,6,13,13,-5,1
CC1CCN(S(=O)(=O)c2ccc(N=NC3=C(O)CC(C)(C)CC3=O)cc2)CC1,-7,45*,3,3,5,3
Cc1c(O)ccc(NC(=O)/C=C/c2ccccc2)c1C,-2,5,2,3,-2,3
COc1ccc(C2=CC3=C(Br)C(=O)C(C)(OC(=O)C4CCCC4)C(=O)C3=CO2)cc1 (configuration not stated),13,7,4,15,nt,25*
